Several values for one entry are separate records, joined by “and”; a condition that tells them apart may be missing. Identical values can stand only once.
Columns and labels:
[1] = Pharmacokinetic studies in mice; type: in vivo, Swiss Webster mice
Outline: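 Six-week-old female mice given 25 mg/kg by gavage (2% PEG in 2% aqueous HPMC), 25 mg/kg IP (50% propylene glycol/50% PBS pH 7.2) or 1 mg/kg tail vein (PBS pH 7.2). Blood, lung and non-perfused brain taken at 10–1,440 min, n = 4 (oral, IP) or 8 (IV). Methanol extraction with internal standard, then LC-MS/MS. Two-compartment model; half-lives from elimination rates.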

CYP3A4 = CYP3A4 (Homo sapiens, UniProt P08684); experiment: CYP3A4 inhibition assay; details: recombinant CYP3A4, fluorescent substrate
[2] = Phase I microsomal stability assay, human liver fraction; type: in vitro ADME; details: NADPH, 10 μM, 0.5 mg/mL protein, two hours
Outline: (§1)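 Test compound at 10 μM in phosphate buffer pH 7.4 with NADPH regenerating system, preincubated 5 min at 37°C. Started with dog, mouse or rat liver microsomes or human liver fraction (0.5 mg/mL protein).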

[3] = neutral pH; cited from earlier work
GABAA receptors = details: read-out: receptor affinity (EC50); no reference given; cited from earlier work
[4] = repeated high dose exposure in rodents; cited from earlier work
[5] = Phase II stability assay, glucosidation, mouse kidney S9; type: in vitro ADME; details: mouse kidney S9, UDP-Glc
Outline: (§2)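 Glucosidation: test compound 10 μM in phosphate buffer pH 7.4 with UDP-glucose, gluco-1,5-lactone, MgCl2 and alamethicin, 37°C. Started with mouse liver or kidney S9 (0.5 mg/mL protein). Sampled 0–120 min; long assay (kidney) sampled 1–24 h. Quenched in acetonitrile with internal standard, then LC-MS/MS. t1/2 from ln area ratio. Long assay: first-order k from glucoside area ratio. Two independent assays, triplicate.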

[6] = Phase I microsomal stability assay, mouse liver microsomes; type: in vitro ADME; details: NADPH, 10 μM, 0.5 mg/mL protein, two hours
Outline: as §1

[7] = Phase I microsomal stability assay, rat liver microsomes; type: in vitro ADME; details: NADPH, 10 μM, 0.5 mg/mL protein, two hours
Outline: as §1

[8] = Phase II stability assay, glucosidation, mouse liver S9; type: in vitro ADME; details: mouse liver S9, UDP-Glc
Outline: as §2

[9] = Imaging mass spectrometry of lung after oral administration; type: in vivo, Swiss Webster mice; details: 25 mg/kg oral, lungs harvested after 1 h, 50 μm resolution
Outline: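 Female Swiss Webster mice dosed orally. Lungs excised, frozen briefly on dry-ice vapour, stored at −80°C, then equilibrated to −20°C for 30 min. 20-micron cryosections thaw-mounted, rinsed with 0.1% TFA and dried 1 h. 2,5-Dihydroxyacetophenone matrix (50 mg/mL) sprayed in layers. MALDI-TOF/TOF in reflectron MS/MS mode, transitions m/z 416>372 and 416>331.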

[10] = Phase I microsomal stability assay, dog liver microsomes; type: in vitro ADME; details: NADPH, 10 μM, 0.5 mg/mL protein, two hours
Outline: as §1

[11] = Phase II stability assay, glucuronidation, human liver S9; type: in vitro ADME; details: human liver S9, UDP-GlcUA, alamethicin, saccharolactone, 10 μM
Outline: (§3)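 Glucuronidation: test compound 10 μM in phosphate buffer pH 7.4 with UDP-glucuronic acid, saccharic-1,4-lactone, MgCl2 and alamethicin, 37°C. Started with human or mouse liver S9 (0.5 mg/mL protein). Short assay sampled 0–120 min; long assay (mouse) sampled 1–24 h. Quenched in acetonitrile with internal standard, then LC-MS/MS. t1/2 from ln area ratio. Long assay: first-order k from glucuronide area ratio. Two independent assays, triplicate.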

[12] = Quantification of MIDD0301 and MIDD0301 metabolites in urine and feces; type: in vivo, Swiss Webster mice; details: for Feces & Urine (%) 0-48 hours / Feces (%) 0-24 hours / Feces (%) 24-48 hours / Urine (%) 0-24 hours / Urine (%) 24-48 hours: % of moles of MIDD0301 administered
Outline: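 Seven-week-old female mice housed singly in metabolic cages; n = 3 per route. Dosing: oral 750 μg, IP 750 μg (50% propylene glycol/PBS) or IV 250 μg (PBS). Urine and feces collected at 0–24 and 24–48 h and stored at −20°C. Extracted with internal standards, ultrafiltered, then C18 LC-MS/MS with positive MRM against synthesized-standard calibration curves. Reported as % of moles administered.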

[13] = cited from earlier work
[14] = Phase II stability assay, glucuronidation, mouse liver S9; type: in vitro ADME
Outline: as §3

[15] = four hours; cited from earlier work

Chain of CYP3A4 (P08684 whole entry): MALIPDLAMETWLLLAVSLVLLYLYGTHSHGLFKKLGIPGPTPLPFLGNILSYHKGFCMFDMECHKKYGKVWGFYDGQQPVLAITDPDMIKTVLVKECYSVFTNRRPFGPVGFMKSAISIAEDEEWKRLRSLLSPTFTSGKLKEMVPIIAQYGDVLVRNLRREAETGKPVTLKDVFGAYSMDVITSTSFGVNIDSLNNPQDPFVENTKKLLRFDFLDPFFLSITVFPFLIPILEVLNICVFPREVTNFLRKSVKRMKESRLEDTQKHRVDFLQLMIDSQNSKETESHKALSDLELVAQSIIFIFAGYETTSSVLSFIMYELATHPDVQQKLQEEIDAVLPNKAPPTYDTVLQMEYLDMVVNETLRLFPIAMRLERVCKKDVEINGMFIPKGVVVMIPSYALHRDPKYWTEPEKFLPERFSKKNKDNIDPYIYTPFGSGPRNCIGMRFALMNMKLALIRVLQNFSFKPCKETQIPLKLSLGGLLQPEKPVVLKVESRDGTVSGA

In the case of C[C@H]1N=C(c2ccccc2F)c2cc(Br)ccc2-n2cnc(C(=O)O)c21 [MIDD0301], the half-lives ([1]; 1 mg/kg IV tail vein injection, blood, lung, brain) is reported as 1 to 2 h, the “tolerability of tail vein injection” value ([1]; 1 mg/kg IV, aqueous solution) is reported as “well-tolerated without signs of irritation” and the signs of toxicity ([1]; 25 mg/kg IP, throughout the study) is reported as “no signs of toxicity”. The “blood concentration after 24 h” value ([1]; 25 mg/kg oral) was 12 nM, the “brain concentration after 24 h” value ([1]; 25 mg/kg oral) was “less than 3 nM” and the “lung concentration after 24 h” value ([1]; 25 mg/kg oral) was “less than 3 nM”. The tmax ([1]; 25 mg/kg oral gavage) was 0.333 h, the “brain concentration as % of the corresponding blood concentrations” value ([1]; 25 mg/kg oral, non-perfused brains) was “less than 7%” and the “half-lives for blood and lung” value ([1]; 25 mg/kg oral, based on calculated elimination rates, two compartment model) was 4 to 5 h. The “drug half-life in blood, lung, and brain” value ([1]; IP administration) was 4 to 6 h, the “drug half-life in blood, lung, and brain” value ([1]; oral administration) was 4 to 6 h and the “% inhibition of CYP3A4 activity” value (CYP3A4; 10 μM) was “less than 1%”. For the same molecule, the “metabolic conversion of MIDD0301” value [2] was “not observed”, the aqueous solubility [3] was “high” and the EC50 (GABAA receptors) was 72 nM. The adverse effects [4] was “did not cause any adverse effects”, the “reaction rate, formation of MIDD0301 glucoside” value [5] was 0.0038 min⁻¹ and the “half-life, glucosidation” value ([5]; 10 μM) was 4.93 h. For the same molecule, the “metabolic conversion of MIDD0301” value [6] was “not observed”, the “metabolic conversion of MIDD0301” value [7] was “not observed” and the “conversion of MIDD0301 (glucosidation)” value [8] was “did not observe conversion”. For the same molecule, the “spatial distribution in mouse lung (IMS)” value [9] was “uniform distribution”, the “metabolic conversion of MIDD0301” value [10] was “not observed” and the “half-life, conversion to glucuronide” value [11] was 4 h. The “Feces & Urine (%) 0-48 hours” value ([12]; IP, 750 μg) was 43.9 ± 6.24%, the “Feces (%) 0-24 hours” value ([12]; IP, 750 μg) was 43.2% and 43.2 ± 5.9% and the “Feces (%) 24-48 hours” value ([12]; IP, 750 μg) was 0.3 ± 0.1%. For the same molecule, the “Urine (%) 0-24 hours” value ([12]; IP, 750 μg) was 0.3% and 0.3 ± 0.2%, the “Urine (%) 24-48 hours” value ([12]; IP, 750 μg) was 0.1 ± 0.04% and the “Feces & Urine (%) 0-48 hours” value ([12]; IV, 250 μg) was 32% and 32.0 ± 3.7%. For the same molecule, the “Feces (%) 0-24 hours” value ([12]; IV, 250 μg) was 30.4% and 30.4 ± 3.4%, the “Feces (%) 24-48 hours” value ([12]; IV, 250 μg) was 1.2 ± 0.2% and the “Urine (%) 0-24 hours” value ([12]; IV, 250 μg) was 0.4% and 0.4 ± 0.1%. For the same molecule, the “Urine (%) 24-48 hours” value ([12]; IV, 250 μg) was “<LOD”, the “Feces & Urine (%) 0-48 hours” value ([12]; oral, 750 μg) was 55.1% and 55.1 ± 5.7% and the “Feces (%) 0-24 hours” value ([12]; oral, 750 μg) was 54.3% and 54.3 ± 5.2%. The “Feces (%) 24-48 hours” value ([12]; oral, 750 μg) was 0.7% and 0.7 ± 0.4%, the “Urine (%) 0-24 hours” value ([12]; oral, 750 μg) was 0.1% and 0.1 ± 0.01% and the “Urine (%) 24-48 hours” value ([12]; oral, 750 μg) was “<LOD”. For the same molecule, the bioavailability ([12]; oral, from unconjugated MIDD0301 excreted, 32% IV versus 55.1% oral) was ≤ 77%, the brain absorption [13] was “very little” and the “central nervous system effects” value ([13]; high single or repeated dosing) was “no observed central nervous system effects”. For the same molecule, the “half-life, conversion to glucuronide” value ([14]; mouse liver S9, UDP-GlcUA, alamethicin, saccharolactone, 10 μM) was 2.38 h and the “reaction rate, formation of MIDD0301 glucuronide (first order kinetics)” value ([14]; mouse liver S9, monitored for 8 h) was 0.0042 min⁻¹.
In the case of C#Cc1ccc2c(c1)C(c1ccccc1F)=N[C@H](C)c1c(C(=O)NC)ncn1-2 [MP-III-022], the metabolic stability [15] is listed as “stable”.
In the case of C#Cc1ccc2c(c1)C(c1ccccc1F)=N[C@H](C)c1c(C(=O)OCC)ncn1-2 [SH-053-2’F-R-CH3], the metabolic stability [15] is given as “metabolized fully within four hours”.
In the case of Cc1c(O)cccc1C(=O)N[C@@H](CSc1ccccc1)[C@H](O)CN1C[C@H]2CCCC[C@H]2C[C@H]1C(=O)NC(C)(C)C [nelfinavir, reference compound], the “inhibition of CYP3A4 activity” value (CYP3A4; 100 μM) is reported as “completely inhibited”.

— PMC8760168 (Current drug metabolism, 2021)
